Experimental data taken from ChEMBL document CHEMBL1138852, “Arylpiperazinylalkylpyridazinones and analogues as potent and orally active antinociceptive agents: synthesis and studies on mechanism of action” (J Med Chem, 2006).
Several values for one entry are separate records, joined by “and”; a condition that tells them apart may be missing. Equal values may be shown once. Activity calls are given as the source filed them.

Legend:
[1] = test system: Mus musculus; test: Antinociceptive activity in Swiss Albino mouse at 20 mg/kg, po by writhing test measured as number of writhes; type: functional
Summary of the method: (§1)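 Drugs dosed orally 30 min before test, in saline or 1% CMC suspension; yohimbine arm included. 0.6% acetic acid (10 mL/kg) injected i.p., and abdominal constrictions counted for 10 min from 5 min after injection. Values are means of at least two experiments, compared with CMC-treated mice.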

[2] = test system: Mus musculus; test: Antinociceptive activity in Swiss Albino mouse at 20 mg/kg, po by writhing test measured as number of writhes in presence of yohimbine; type: functional; summary of the method: as §1
[3] = test system: Mus musculus; test: Antinociceptive activity in Swiss Albino mouse at 20 mg/kg, po by hot plate assay measured as licking latency; type: functional; set-up: unit: s
Summary of the method: (§2)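 Oral dosing in saline or 1% CMC. Mice placed on a surface held at 52.5 ± 0.1 °C; paw-licking latency (s) timed before treatment and at intervals up to 60 min afterwards. Mice with pretest latency below 12 or above 18 s were excluded. Cutoff 45 s.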

[4] = test system: Mus musculus; test: Antinociceptive activity in Swiss Albino mouse at 3 mg/kg, po by writhing test measured as number of writhes in presence of yohimbine; type: functional
[5] = test system: Mus musculus; test: Antinociceptive activity in Swiss Albino mouse at 3 mg/kg, po by hot plate assay measured as licking latency; type: functional; summary of the method: as §2
[6] = test system: Mus musculus; test: Antinociceptive activity in Swiss Albino mouse at 3 mg/kg, ip by abdominal constriction assay; type: functional, Abdomen; conditions: route intraperitoneal
Summary of the method: (§3)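 Acetic acid writhing in mice: 0.6% acetic acid at 10 mL/kg i.p., with stretching movements counted over 10 min starting 5 min after injection. Compound A 1 mg/kg s.c. or antagonists i.p. Drugs in 0.9% saline or dispersed in 1% carboxymethylcellulose. Groups of 10-15 mice, compared against saline/CMC controls.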

[7] = test system: Mus musculus; test: Antagonist effect on compound A-induced antinociception in Swiss Albino mouse at 3 mg/kg, ip; type: functional; conditions: route intraperitoneal
Summary of the method: (§4)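 Mice given antagonist i.p. (yohimbine 3 mg/kg, BRL-44408 1 mg/kg, ARC-239 10 mg/kg) plus compound A 1 mg/kg s.c., or antagonist plus vehicle. Abdominal constriction test: 0.6% acetic acid (10 mL/kg) i.p., stretching movements counted for 10 min beginning 5 min after injection. Groups of 10-15 mice, compared with saline/CMC controls.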

[8] = test system: Mus musculus; test: Antinociceptive activity in Swiss Albino mouse at 10 mg/kg, po by writhing test measured as number of writhes; type: functional; summary of the method: as §1
[9] = test system: Mus musculus; test: Antinociceptive activity in Swiss Albino mouse at 30 mg/kg, po by writhing test measured as number of writhes; type: functional; summary of the method: as §1
[10] = test system: Mus musculus; test: Antinociceptive activity in Swiss Albino mouse at 30 mg/kg, po by hot plate assay measured as licking latency; type: functional; summary of the method: as §2
[11] = test system: Mus musculus; test: Antinociceptive activity in Swiss Albino mouse at 1 mg/kg, ip by abdominal constriction assay; type: functional, Abdomen; conditions: route intraperitoneal; summary of the method: as §3
[12] = test system: Mus musculus; test: Antagonist effect on compound A-induced antinociception in Swiss Albino mouse at 1 mg/kg, ip; type: functional; conditions: route intraperitoneal; summary of the method: as §4
[13] = test system: Mus musculus; test: Antinociceptive activity in Swiss Albino mouse at 1 mg/kg, sc by abdominal constriction assay; type: functional, Abdomen; conditions: route subcutaneous; summary of the method: as §3
[14] = species: Mus musculus; test: Impairment in mouse rotarod test; type: functional, organism-based
[15] = molecular target: T1, Alpha-2A adrenergic receptor (Rattus norvegicus, UniProt P22909); test: Binding affinity to adrenergic alpha-2A receptor in Sprague-Dawley rat cortical membranes
T1 sequence (P22909 whole entry): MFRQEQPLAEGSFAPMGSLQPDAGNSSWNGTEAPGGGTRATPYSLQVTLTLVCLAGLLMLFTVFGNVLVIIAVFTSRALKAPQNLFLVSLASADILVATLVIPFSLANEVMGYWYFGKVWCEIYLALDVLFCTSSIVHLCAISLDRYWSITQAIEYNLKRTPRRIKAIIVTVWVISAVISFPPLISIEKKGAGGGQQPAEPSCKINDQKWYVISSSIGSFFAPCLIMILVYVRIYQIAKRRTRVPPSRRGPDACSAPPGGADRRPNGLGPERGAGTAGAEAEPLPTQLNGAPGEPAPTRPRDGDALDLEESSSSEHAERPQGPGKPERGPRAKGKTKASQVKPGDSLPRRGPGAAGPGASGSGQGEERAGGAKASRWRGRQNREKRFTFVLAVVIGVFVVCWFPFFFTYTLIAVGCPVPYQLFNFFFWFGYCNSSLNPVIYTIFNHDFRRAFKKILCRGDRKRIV

[16] = test system: Cerebral cortex; test: Increase in noradrenaline release in Sprague-Dawley rat cortical membranes; type: functional
[17] = molecular target: Norepinephrine transporter (Rattus norvegicus, UniProt Q9WTR4); test: Inhibition of [3H]noradrenaline uptake in Sprague-Dawley rat brain synaptosomes; type: functional, subcellular
Summary of the method: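 Rat frontal cortex synaptosomes prepared on a sucrose gradient and resuspended in Krebs-type buffer, pH 7.4, with 0.01 mM pargyline. Preincubated 5 min at 37 °C with or without drug, then [3H]-NE added for 6 min. Samples filtered and counted. Active uptake taken as accumulation at 37 °C minus accumulation at 0 °C.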

[18] = test system: Mus musculus; test: Antinociceptive activity in Swiss Albino mouse at 5 mg/kg, po by writhing test measured as number of writhes; type: functional; summary of the method: as §1
[19] = test system: Mus musculus; test: Antagonist effect on compound A-induced antinociception in Swiss Albino mouse at 10 mg/kg, ip; type: functional; conditions: route intraperitoneal; summary of the method: as §4

Sequence of Norepinephrine transporter (Q9WTR4 whole entry): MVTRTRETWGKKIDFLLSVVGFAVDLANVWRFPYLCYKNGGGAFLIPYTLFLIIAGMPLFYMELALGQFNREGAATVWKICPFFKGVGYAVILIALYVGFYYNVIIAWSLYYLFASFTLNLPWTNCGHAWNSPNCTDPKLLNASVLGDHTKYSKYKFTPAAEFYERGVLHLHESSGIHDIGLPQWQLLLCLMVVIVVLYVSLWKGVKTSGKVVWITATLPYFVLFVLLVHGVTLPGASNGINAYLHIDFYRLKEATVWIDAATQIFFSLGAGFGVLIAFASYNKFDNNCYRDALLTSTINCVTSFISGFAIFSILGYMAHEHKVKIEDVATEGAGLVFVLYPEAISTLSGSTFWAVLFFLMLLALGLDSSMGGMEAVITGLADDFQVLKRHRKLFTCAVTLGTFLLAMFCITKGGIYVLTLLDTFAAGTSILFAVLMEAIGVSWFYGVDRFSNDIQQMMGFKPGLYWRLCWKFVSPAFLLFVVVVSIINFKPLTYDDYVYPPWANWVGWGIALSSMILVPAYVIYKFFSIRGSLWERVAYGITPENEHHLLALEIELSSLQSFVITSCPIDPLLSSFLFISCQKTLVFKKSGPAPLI

Molecule Cc1cc(C)c2c(-c3ccccc3)nn(CCCN3CCN(c4cccc(Cl)c4)CC3)c(=O)c2n1 has an Activity [1] of 18.

Cc1noc2cnn(CCCN3CCN(c4cccc(Cl)c4)CC3)c(=O)c12 gave an Activity [1] of 11.9, an Activity [2] of 27.4 and an Activity [3] of 27.7.

For COC(=O)[C@@H]1[C@H]2C[C@H]3c4[nH]c5ccccc5c4CCN3C[C@@H]2CC[C@@H]1O [YOHIMBINE], the Activity [4] was 35.9, the Activity [5] was 15.8 and the Activity [6] was 28.5. The Activity [7] was 27.8.

With N#Cc1cccc(N2CCN(CCCn3ncc4ccccc4c3=O)CC2)c1 the Activity [8] was 17.2.

Cc1noc2c(-c3ccccc3)nn(CCC(=O)N3CCN(c4cccc(Cl)c4)CC3)c(=O)c12 gave an Activity [1] of 22.1 and an Activity [2] of 41.3.

In the case of Cc1noc2c(-c3ccc([N+](=O)[O-])cc3)nn(CCCN3CCN(c4cccc(Cl)c4)CC3)c(=O)c12, the Activity [1] is reported as 26.8.

For Cc1noc2c(-c3ccccc3)nn(CCN3CCN(c4cccc(Cl)c4)CC3)c(=O)c12, the Activity [1] was 23.6, the Activity [2] was 37.2 and the Activity [3] was 15.4.

Work on O=c1c2ccccc2cnn1CCCN1CCN(c2ccc(Cl)cc2)CC1 yielded an Activity [1] of 23.9.

With Cc1noc2c(-c3ccccc3)nn(CCCN3CCN(c4ccccn4)CC3)c(=O)c12 the Activity [9] was 30.2 and the Activity [10] was 15.1.

CC1c2ccccc2CN1CC1=NCCN1 (centres undefined) showed an Activity [11] of 32.9 and an Activity [12] of 33.4.

Cc1noc2c(-c3ccccc3[N+](=O)[O-])nn(CCCN3CCN(c4cccc(Cl)c4)CC3)c(=O)c12 was tested, and the Activity [1] was 31.7.

Work on O=C1c2ccccc2C(=O)N1CCN1CCN(c2ccc(F)cc2)CC1 yielded an Activity [1] of 22.6 and an Activity [2] of 37.9.

Cc1noc2c(-c3ccccc3)nn(CCCN3CCN(c4cccc(Cl)c4)CC3)c(=O)c12 was tested, and the Activity [13] was 11.6, the Activity [14] was “inactive” and the Ki [15] was over 1000 nM. The Activity [16] was “Dose-dependent effect” and the IC50 [17] was 130 nM.

Cc1noc2c(-c3ccccc3)nn(CCC(=O)N3CCN(c4ccc(Cl)cc4)CC3)c(=O)c12 gave an Activity [1] of 23.5, an Activity [2] of 45.4 and an Activity [3] of 17.2.

For Cc1noc2c(-c3ccccc3)nn(CCCCN3CCN(c4cccc(Cl)c4)CC3)c(=O)c12, the Activity [1] was 30.6.

Work on CCOC(=O)CCn1nc(-c2ccccc2)c2onc(C)c2c1=O yielded an Activity [1] of 32.7 and an Activity [3] of 17.4.

Cc1noc2c(-c3ccccc3N)nn(CCCN3CCN(c4cccc(Cl)c4)CC3)c(=O)c12 gave an Activity [1] of 28 and an Activity [3] of 16.5.

Cc1noc2c(-c3ccccc3)nn(CCCN3CCN(c4ccc(F)cc4)CC3)c(=O)c12 was tested, and the Activity [9] was 39.2 and the Activity [10] was 17.6.

Work on Cc1nn(CCCN2CCN(c3cccc(Cl)c3)CC2)c(=O)c2nn(-c3ccccc3)c(C)c12 yielded an Activity [1] of 10.3.

Molecule Cc1noc2cnn(CCCCN3CCN(c4cccc(Cl)c4)CC3)c(=O)c12 has an Activity [18] of 27.2.

O=C1c2ccccc2C(=O)N1CCCN1CCN(c2cccc(Cl)c2)CC1 gave an Activity [1] of 34.9 and an Activity [3] of 16.2.

Work on Cc1onc2c(=O)n(CCCN3CCN(c4cccc(Cl)c4)CC3)nc(-c3cccs3)c12 yielded an Activity [1] of 16.2.

Work on Cc1noc2c(-c3ccccc3)nn(CCCN3CCN(c4ccc(Cl)cc4)CC3)c(=O)c12 yielded an Activity [1] of 27.1.

O=C1c2ccccc2C(=O)N1CCCN1CCN(c2ccc(F)cc2)CC1 gave an Activity [1] of 19.4 and an Activity [3] of 36.5.

Cc1noc2c(-c3ccccc3)nnc(SCCCN3CCN(c4ccc(F)cc4)CC3)c12 was tested, and the Activity [1] was 28.6.

Work on CC(CN1CCN(c2cccc(Cl)c2)CC1)Cn1ncc2ccccc2c1=O (centres undefined) yielded an Activity [1] of 36.7.

Cc1noc2c(-c3ccccc3)nn(CC(C)CN3CCN(c4cccc(Cl)c4)CC3)c(=O)c12 (centres undefined) showed an Activity [1] of 35.5.

O=c1c2ccccc2cnn1CCCN1CCN(c2cccc(Cl)c2)CC1 was tested, and the Activity [1] was 8.2, the Activity [2] was 31.8 and the Activity ([3]; 20 mg/kg) was 28 and 83%.

Molecule O=c1c2ccccc2cnn1CCCCN1CCN(c2cccc(Cl)c2)CC1 has an Activity [1] of 28.5.

Molecule COc1ccccc1N1CCN(CCN2C(=O)c3ccccc3C(C)(C)C2=O)CC1 has an Activity [19] of 9.6.
